Active and inactive are the calls of the source. The calls are words filed in the database; no cut-off is given here.

Data set [1] relates to Mus musculus. As to the kind of experiment: Reduction in amyloid beta 42 levels in mouse brain at 30 mg/kg, po measured at 6 hrs post dose by ELISA. The data set is classed as functional. The method, boiled down: (§1)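 Single oral dose of 30 mg/kg; brain (mouse, rat) and rat CSF Aβ42 and Aβ37 measured 6 h post-dose, expressed relative to vehicle; total and free brain drug levels and brain:plasma ratio taken at the same time.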

The nature of data set [2]: Modulation of gamma-secretase in human H4 cells expressing human APP751 assessed as inhibition of amyloid beta 42 production incubated overnight by sandwich ELISA. Format: cell-based. The method in brief: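 Aβ42 EC50 in H4 cells overexpressing WT human APP751; each value is the average of n > 2 assays, each run in duplicate.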
The nature of data set [3]: Unbound intrinsic clearance in rat hepatocytes. The data set is classed as ADME, cell-based, Hepatocyte.
Data set [4] in a line: Modulation of gamma-secretase (unknown origin). Details: species or system Homo sapiens.
In data set [5] the test system is Mus musculus. As to the kind of experiment: Reduction in amyloid beta 42 levels in mouse brain at 90 mg/kg, po measured at 6 hrs post dose by ELISA. Format: functional. The method in brief:
(§2)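 Mice dosed 90 mg/kg; brain Aβ42 lowering, total brain drug concentration and brain:plasma ratio measured 6 hours post-dose.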

Data set [6] in a line: Total drug uptake in mouse brain at 90 mg/kg, po measured at 6 hrs post dose. The data set is classed as ADME, organism-based. The conditions noted are these: read-out: Drug uptake. The method, boiled down:
as §2

The nature of data set [7]: Ratio of drug level in brain to plasma in mouse at 90 mg/kg, po measured at 6 hrs post dose. Format: ADME, organism-based. The conditions noted are these: read-out: BPR. The method in brief: as §2
A short description of data set [8]: Total drug level in mouse brain at 30 mg/kg, po measured at 6 hrs post dose. The conditions noted are these: read-out: Drug uptake. The data set is classed as ADME, organism-based. The method in brief:
as §1

A short description of data set [9]: Ratio of drug level in brain to plasma in mouse at 30 mg/kg, po measured at 6 hrs post dose. Format: ADME, organism-based. The conditions noted are these: read-out: BPR. The method, boiled down: as §1
For data set [10], the system named is Brain. As to the kind of experiment: Unbound drug level in mouse brain at 30 mg/kg, po measured at 6 hrs post dose. The conditions noted are these: in vivo. The data set is classed as ADME, organism-based. The method in brief: as §1

With `COc1cc(C2=NOC[C@@H](COc3ccc(F)cc3C)N2)ccc1-n1cnc(C)c1`, the outcome in data set [1] was inactive. Moreover, the EC50 in data set [2] (Homo sapiens) turned out to be 2890 nM.

The molecule `COc1nc(C2=NOC[C@H](COc3ccc(Cl)cc3C(F)(F)F)N2)ccc1-n1cnc(C)c1` displayed a CL free in data set [3] of 229.8 L/h/kg. In addition, the outcome in data set [1] was inactive. Besides, the EC50 in data set [2] (Homo sapiens) is 27 nM.

`COc1nc(C2=NOCC3CN(c4ccc(Cl)cc4C(F)(F)F)CCN23)ccc1-n1cnc(C)c1` (single isomer, unassigned; (-)): the EC50 in [2] turned out to be 307 nM.

`COc1nc(C2=NOC[C@H](COc3ccc(F)cc3C)N2)ccc1-n1cnc(Cl)c1` registered a CL free in [3] of 246.3 L/h/kg. Besides, the EC50 in [2] (Homo sapiens) is 72 nM.

For `COc1cc(N2CCC(C(=O)N3CCC[C@@H](Oc4ccc(Cl)cc4C(F)(F)F)C3)CC2)ccn1`, in data set [4], a half-maximal response (EC50) required 35 nM.

With `COc1cc(C2=NOC[C@H](COc3ccc(Cl)cc3C(F)(F)F)N2)ccc1-n1cnc(C)c1`, the outcome in data set [1] was inactive. For the same molecule, the EC50 in data set [2] (Homo sapiens) came to 109 nM.

On to `COc1cc(C2=NOC[C@H](COc3ccc(Cl)cc3C(F)(F)F)N2)ccc1-c1ccnc(C)c1`, for which, in data set [1], the result was inactive. Also, in data set [2] (Homo sapiens), the EC50 worked out at 249 nM.

In [5], `COc1nc(C2=NOC[C@@H]3[C@H](Oc4ccc(Cl)cc4C(F)(F)F)CCCN23)ccc1-n1cnc(C)c1` returned an inhibition in vivo at 90 mg/kg of 32%. The concentration at 6 h in data set [6] was determined as 36 µM. Also, in [7], the Kp at 6 h is 0.6. This molecule also showed a CL free in [3] of 255.1 L/h/kg. Moreover, the EC50 in [2] (Homo sapiens) was determined as 15 nM.

On to `COc1cc(C2=NOC[C@H](COc3ccc(F)cc3C)N2)ccc1-c1ccnc(C)c1`, for which, in [1], the outcome was inactive. In addition, the EC50 in data set [2] (Homo sapiens) came out at 109 nM.

Consider `COc1nc(C2=NOC[C@H](COc3ccc(F)cc3C)N2)ccc1-c1cnc(C)s1`, for which the EC50 in [2] (Homo sapiens) came to 1270 nM.

Regarding `COc1nc(C2=NOC[C@H](COc3ccc(F)cc3C)N2)ccc1-c1ocnc1C`, the EC50 in data set [2] (Homo sapiens) came to 1360 nM.

In the case of `COc1cc(C2=NOC[C@H](COc3ccc(F)cc3C)N2)ccc1-n1cnc(C)c1`, the result in [1] was inactive. Moreover, in [2] (Homo sapiens), the EC50 came to 230 nM.

For `COc1nc(C2=NOCC3CN(c4ccc(Cl)cc4C(F)(F)F)CCN23)ccc1-n1cnc(C)c1` (single isomer, unassigned; (+)), the EC50 in [2] is 64 nM.

The molecule `COc1nc(C2=NOC[C@H](COc3ccc(F)cc3C)N2)ccc1-n1cnc(C)c1` returned a CL free in data set [3] of 114.4 L/h/kg. The EC50 in data set [2] (Homo sapiens) was determined as 51 nM.

`COc1nc(C2=NOC[C@H](COc3ccc(F)cc3C)N2)ccc1-c1ccnc(C)c1` showed a CL free in data set [3] of 195.5 L/h/kg. The 50% effective concentration (EC50) in [2] (Homo sapiens) came out at 98 nM.

As to `COc1nc(C2=NOC[C@H]3[C@@H](Oc4ccc(F)cc4C)CCCN23)ccc1-n1cnc(C)c1`, the EC50 in data set [2] (Homo sapiens) is greater than 3000 nM.

As for `COc1nc(C2=NOC[C@H](COc3ccc(F)cc3C)N2)ccc1-c1cnn(C)c1`, in [2] (Homo sapiens), the EC50 is 604 nM.

With `COc1nc(C2=NOC[C@H](c3cc4ccccc4s3)N2)ccc1-n1cnc(C)c1`, the concentration at 6 h in [8] worked out at 30.2 µM. The Kp at 6 h in [9] came out at 2.8. Moreover, in data set [10], the “Drug uptake(free)” value came out at 76 nM. In addition, the CL free in [3] was found to be 25.8 L/h/kg. Further, the inhibition in vivo at 30 mg/kg in data set [1] was found to be 34%. The EC50 in [2] (Homo sapiens) stood at 8 nM.

For `COc1cc(C2=NOC[C@@H](COc3ccc(F)cc3C)N2)ccc1-c1ccnc(C)c1`, in [1], the outcome was inactive. Moreover, the EC50 in data set [2] (Homo sapiens) worked out at 6450 nM.

With `COc1nc(C2=NOC[C@@H]3[C@H](Oc4ccc(F)cc4C)CCCN23)ccc1-n1cnc(C)c1`, the EC50 in [2] (Homo sapiens) was 197 nM.

On to `COc1nc(C2=NOC[C@@H]3[C@H](Oc4ccc(F)cc4C)CCCN23)ccc1-c1ccnc(C)c1`, for which the EC50 in data set [2] (Homo sapiens) worked out at 240 nM.

`COc1cc(C2=NOC[C@H](COc3ccc(Cl)cc3C(F)(F)F)N2C)ccc1-n1cnc(C)c1`: the result in [1] was inactive. Also, the EC50 in data set [2] (Homo sapiens) turned out to be 113 nM.

Source of the values: ChEMBL document CHEMBL4007439, “Design, Synthesis, and Evaluation of a Novel Series of Oxadiazine Gamma Secretase Modulators for Familial Alzheimer's Disease” (J Med Chem, 2017).
